Our source for the Activity and GI50 values is ChEMBL document CHEMBL1765029, “Synthesis and biological evaluation of estradiol linked pyrrolo[2,1-c][1,4]benzodiazepine (PBD) conjugates as potential anticancer agents” (2011).

Molecules are shown by their SMILES. The source made the active and inactive calls. The rule behind the calls is not given here.

The subject of one test is MCF7. Nature of the test: Cell cycle arrest in human MCF7 cells assessed as accumulation at S phase using propidium iodide staining at 4 uM after 24 hrs by flow cytometry. Format: functional. The essentials:
(§1)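 MCF-7 cells (5 × 10⁵ per 60 mm dish) grown 24 h, then exposed to 4 µM compound for a further 24 h; DMSO-treated control. Cells trypsinised, fixed in ice-cold 70% ethanol at 4 °C for 30 min, RNase-treated (1 mg/mL, 37 °C, 30 min), stained with propidium iodide/citrate/Triton X-100. DNA content read on 20,000 events by flow cytometry; percent cells per phase reported.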
For `COc1cc2c(cc1OCCCN1CCN(CCCOc3ccc4c(c3)CC[C@@H]3[C@@H]4CC[C@]4(C)[C@@H](O)CC[C@@H]34)CC1)N=C[C@@H]1C[C@@H](F)CN1C2=O`, the Activity came out at 24.01%.

The subject of another test is A2780. Put plainly: Cytotoxicity against human A2780 cells by sulforhodamine B method. Format: functional. For orientation: Sulforhodamine B stains cellular protein and so reports cell mass.
With `COc1cc2c(cc1OCCCN1CCN(CCCOc3ccc4c(c3)CC[C@@H]3[C@@H]4CC[C@]4(C)[C@@H](O)CC[C@@H]34)CC1)N=C[C@@H]1C[C@@H](F)CN1C2=O`, the GI50 (commonly the concentration giving 50% growth inhibition) was under 0.1 µM.
The same measure, in the same setting: then `COc1cc2c(cc1OCCCOc1ccc3c(c1)CC[C@@H]1[C@@H]3CC[C@]3(C)[C@@H](O)CC[C@@H]13)N=C[C@@H]1CC(F)(F)CN1C2=O`, with 2.1 µM.

The subject of another test is MCF7. Nature of the test: Cell cycle arrest in human MCF7 cells assessed as accumulation at G0 phase using propidium iodide staining at 4 uM after 24 hrs by flow cytometry. Format: functional. The essentials:
as §1
(In general: In flow cytometry, cells or beads pass a laser one at a time.)
Consider `COc1cc2c(cc1OCCCN1CCN(CCCOc3ccc4c(c3)CC[C@@H]3[C@@H]4CC[C@]4(C)[C@@H](O)CC[C@@H]34)CC1)N=C[C@@H]1C[C@@H](F)CN1C2=O`, for which the Activity was found to be 0.87%.

The subject of a further test is A549. Put plainly: Cytotoxicity against human A549 cells by sulforhodamine B method. Format: functional.
Turning to `COc1cc2c(cc1OCCCN1CCN(CCCOc3ccc4c(c3)CC[C@@H]3[C@@H]4CC[C@]4(C)[C@@H](O)CC[C@@H]34)CC1)N=C[C@@H]1C[C@@H](F)CN1C2=O`, the GI50 is under 0.1 µM.
`COc1cc2c(cc1OCCCOc1ccc3c(c1)CC[C@@H]1[C@@H]3CC[C@]3(C)[C@@H](O)CC[C@@H]13)N=C[C@@H]1CC(F)(F)CN1C2=O` registered a GI50 of 2.81 µM.

Test system in the next test: not listed separately
Nature of the test: Cytotoxicity against human DWD cells by sulforhodamine B method. The class given is functional.
`COc1cc2c(cc1OCCCN1CCN(CCCOc3ccc4c(c3)CC[C@@H]3[C@@H]4CC[C@]4(C)[C@@H](O)CC[C@@H]34)CC1)N=C[C@@H]1C[C@@H](F)CN1C2=O` gave a GI50 of 0.1 µM.
In turn, `COc1cc2c(cc1OCCCOc1ccc3c(c1)CC[C@@H]1[C@@H]3CC[C@]3(C)[C@@H](O)CC[C@@H]13)N=C[C@@H]1CC(F)(F)CN1C2=O` had a GI50 of 2.04 µM.

Another test relates to COLO 205. Put plainly: Cytotoxicity against human COLO205 cells by sulforhodamine B method. The class given is functional.
Take `COc1cc2c(cc1OCCCN1CCN(CCCOc3ccc4c(c3)CC[C@@H]3[C@@H]4CC[C@]4(C)[C@@H](O)CC[C@@H]34)CC1)N=C[C@@H]1C[C@@H](F)CN1C2=O`: the GI50 is 0.13 µM.
The molecule `COc1cc2c(cc1OCCCOc1ccc3c(c1)CC[C@@H]1[C@@H]3CC[C@]3(C)[C@@H](O)CC[C@@H]13)N=C[C@@H]1CC(F)(F)CN1C2=O` showed a GI50 of 0.1 µM.

The test system of another test is KB. Put plainly: Cytotoxicity against human KB cells by sulforhodamine B method. Format: functional.
`COc1cc2c(cc1OCCCN1CCN(CCCOc3ccc4c(c3)CC[C@@H]3[C@@H]4CC[C@]4(C)[C@@H](O)CC[C@@H]34)CC1)N=C[C@@H]1C[C@@H](F)CN1C2=O` registered a GI50 of 0.12 µM.
With `COc1cc2c(cc1OCCCOc1ccc3c(c1)CC[C@@H]1[C@@H]3CC[C@]3(C)[C@@H](O)CC[C@@H]13)N=C[C@@H]1CC(F)(F)CN1C2=O`, the GI50 was 0.15 µM.

Another test has as its system MCF7. Put plainly: Cell cycle arrest in human MCF7 cells assessed as accumulation at G2/M phase using propidium iodide staining at 4 uM after 24 hrs by flow cytometry. The class given is functional. Summed up:
as §1
In the case of `COc1cc2c(cc1OCCCN1CCN(CCCOc3ccc4c(c3)CC[C@@H]3[C@@H]4CC[C@]4(C)[C@@H](O)CC[C@@H]34)CC1)N=C[C@@H]1C[C@@H](F)CN1C2=O`, the Activity stood at 24.33%.

In a further test the test system is MCF7. Nature of the test: Cytotoxicity against human MCF7 cells by sulforhodamine B method. Format: functional.
`COc1cc2c(cc1OCCCN1CCN(CCCOc3ccc4c(c3)CC[C@@H]3[C@@H]4CC[C@]4(C)[C@@H](O)CC[C@@H]34)CC1)N=C[C@@H]1C[C@@H](F)CN1C2=O` showed a GI50 of under 0.1 µM.
Still for that read-out and setting: then `COc1cc2c(cc1OCCCOc1ccc3c(c1)CC[C@@H]1[C@@H]3CC[C@]3(C)[C@@H](O)CC[C@@H]13)N=C[C@@H]1CC(F)(F)CN1C2=O`, with 0.17 µM.

For a further test, the system named is HOP-62. Nature of the test: Cytotoxicity against human HOP62 cells by sulforhodamine B method. The class given is functional.
Molecule `COc1cc2c(cc1OCCCN1CCN(CCCOc3ccc4c(c3)CC[C@@H]3[C@@H]4CC[C@]4(C)[C@@H](O)CC[C@@H]34)CC1)N=C[C@@H]1C[C@@H](F)CN1C2=O` returned a GI50 of 0.11 µM.
The same measure, in the same setting: under `COc1cc2c(cc1OCCCOc1ccc3c(c1)CC[C@@H]1[C@@H]3CC[C@]3(C)[C@@H](O)CC[C@@H]13)N=C[C@@H]1CC(F)(F)CN1C2=O` stands 2.11 µM.

Another test relates to MCF7. Nature of the test: Cell cycle arrest in human MCF7 cells assessed as accumulation at G1 phase using propidium iodide staining at 4 uM after 24 hrs by flow cytometry. The class given is functional. Summed up: as §1
For `COc1cc2c(cc1OCCCN1CCN(CCCOc3ccc4c(c3)CC[C@@H]3[C@@H]4CC[C@]4(C)[C@@H](O)CC[C@@H]34)CC1)N=C[C@@H]1C[C@@H](F)CN1C2=O`, the Activity is 50.53%.

Test system in a further test: not listed separately
Put plainly: Cytotoxicity against human Gurav cells by sulforhodamine B method. Format: functional.
Consider `COc1cc2c(cc1OCCCN1CCN(CCCOc3ccc4c(c3)CC[C@@H]3[C@@H]4CC[C@]4(C)[C@@H](O)CC[C@@H]34)CC1)N=C[C@@H]1C[C@@H](F)CN1C2=O`, for which the GI50 amounted to 0.11 µM.
On the same count and under the same terms, under `COc1cc2c(cc1OCCCOc1ccc3c(c1)CC[C@@H]1[C@@H]3CC[C@]3(C)[C@@H](O)CC[C@@H]13)N=C[C@@H]1CC(F)(F)CN1C2=O` stands 2.18 µM.

Another test concerns SiHa. Put plainly: Cytotoxicity against human SiHa cells by sulforhodamine B method. Format: functional.
Turning to `COc1cc2c(cc1OCCCN1CCN(CCCOc3ccc4c(c3)CC[C@@H]3[C@@H]4CC[C@]4(C)[C@@H](O)CC[C@@H]34)CC1)N=C[C@@H]1C[C@@H](F)CN1C2=O`, the GI50 came out at 0.15 µM.
Turning to `COc1cc2c(cc1OCCCOc1ccc3c(c1)CC[C@@H]1[C@@H]3CC[C@]3(C)[C@@H](O)CC[C@@H]13)N=C[C@@H]1CC(F)(F)CN1C2=O`, the GI50 came to 2.81 µM.

The subject of another test is MCF7. Nature of the test: Cytotoxicity against human MCF7 cells at 4 uM after 24 hrs by MTT assay. The class given is functional, cell-based. Summed up: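 MCF-7 cells seeded at 10,000 per well, incubated overnight, then treated at 4 µM for 24 h; DMSO control. Medium replaced with MTT, 2 h at 37 °C. Formazan solubilised in extraction buffer, absorbance read at 570 nm, expressed as percent viability.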
On the technique in general: Tetrazolium assays rely on reduction of a dye to a coloured formazan, in cell work by metabolically active cells.
Regarding `COc1cc2c(cc1OCCCN1CCN(CCCOc3ccc4c(c3)CC[C@@H]3[C@@H]4CC[C@]4(C)[C@@H](O)CC[C@@H]34)CC1)N=C[C@@H]1C[C@@H](F)CN1C2=O`, the outcome was Active.

A further test deals with ZR-75-1. Put plainly: Cytotoxicity against human ZR-75-1 cells by sulforhodamine B method. Format: functional.
Turning to `COc1cc2c(cc1OCCCN1CCN(CCCOc3ccc4c(c3)CC[C@@H]3[C@@H]4CC[C@]4(C)[C@@H](O)CC[C@@H]34)CC1)N=C[C@@H]1C[C@@H](F)CN1C2=O`, the GI50 was under 0.1 µM.
Still for that read-out and setting: under `COc1cc2c(cc1OCCCOc1ccc3c(c1)CC[C@@H]1[C@@H]3CC[C@]3(C)[C@@H](O)CC[C@@H]13)N=C[C@@H]1CC(F)(F)CN1C2=O` stands 0.18 µM.

In a further test the test system is PC-3. Nature of the test: Cytotoxicity against human PC3 cells by sulforhodamine B method. The class given is functional.
The molecule `COc1cc2c(cc1OCCCN1CCN(CCCOc3ccc4c(c3)CC[C@@H]3[C@@H]4CC[C@]4(C)[C@@H](O)CC[C@@H]34)CC1)N=C[C@@H]1C[C@@H](F)CN1C2=O` yielded a GI50 of under 0.1 µM.
Still for that read-out and setting: then `COc1cc2c(cc1OCCCOc1ccc3c(c1)CC[C@@H]1[C@@H]3CC[C@]3(C)[C@@H](O)CC[C@@H]13)N=C[C@@H]1CC(F)(F)CN1C2=O`, with 2.4 µM.
